The source of these data is ChEMBL document CHEMBL3861956, “Lignans from the Australian Endemic Plant Austrobaileya scandens” (J Nat Prod, 2016).

The nature of test [1]: Antiproliferative activity against human PC3 cells after 72 hrs by Alamar Blue assay. The settings on record: PC-3, 72 h. A general note: The colour change of resazurin is a common sign of viable cells or microbes.
Test [2] can be described thus: Antiproliferative activity against human PC3 cells at 10 uM after 72 hrs by Alamar Blue assay relative to control. The settings on record: PC-3, 72 h.
Test [3] deals with PC-3. Put plainly: Induction of apoptosis in human PC3 cells assessed as increase in cell size after 72 hrs by Hoechst 33342/mitotracker deep red/cellmask plasma membrane probe-based fluorescence microscopy. The test is classed as functional. The gist of the method:
(§1)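 PC3 cells seeded at 2000/well onto compound, grown 72 h at 37 °C, 5% CO2. Stained 30 min at 37 °C with Hoechst 33342 (1/1000), 1 μM MitoTracker Deep Red and CellMask plasma membrane (1/1000), then PBS wash. Automated wide-field imaging at 20×, 25 fields/well. Nuclei segmented by Hoechst, cytoplasm by CellMask, border cells excluded. Results normalized to DMSO; at least two experiments.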

The test system of test [4] is PC-3. Put plainly: Induction of apoptosis in human PC3 cells assessed as appearance of rounded cells after 72 hrs by Hoechst 33342/mitotracker deep red/cellmask plasma membrane probe-based fluorescence microscopy. Type of test: functional, cell-based. The gist of the method: as §1
Test [5] has as its system PC-3. The test is described as follows: Induction of apoptosis in human PC3 cells assessed as increase in cell area after 72 hrs by Hoechst 33342/mitotracker deep red/cellmask plasma membrane probe-based fluorescence microscopy. Type of test: functional. The gist of the method:
as §1

Test [6] concerns PC-3. The test is described as follows: Induction of apoptosis in human PC3 cells assessed as increase in mitochondrial area after 72 hrs by Hoechst 33342/mitotracker deep red/cellmask plasma membrane probe-based fluorescence microscopy. The test is classed as functional, cell-based. The gist of the method:
as §1

The test system of test [7] is PC-3. The test is described as follows: Induction of apoptosis in human PC3 cells assessed as increase in nuclear intensity after 72 hrs by Hoechst 33342/mitotracker deep red/cellmask plasma membrane probe-based fluorescence microscopy. The test is classed as functional, cell-based. The method in brief:
as §1

The subject of test [8] is PC-3. The test is described as follows: Induction of apoptosis in human PC3 cells assessed as increase in mitochondrial intensity after 72 hrs by Hoechst 33342/mitotracker deep red/cellmask plasma membrane probe-based fluorescence microscopy. The test is classed as functional, cell-based. The gist of the method: as §1
Test [9] deals with PC-3. Put plainly: Induction of apoptosis in human PC3 cells assessed as chromatin condensation after 72 hrs by Hoechst 33342/mitotracker deep red/cellmask plasma membrane probe-based fluorescence microscopy. Type of test: functional, cell-based. The method in brief: as §1
Test [10] relates to PC-3. Put plainly: Induction of apoptosis in human PC3 cells assessed as appearance of aggregated mitochondrial texture after 72 hrs by Hoechst 33342/mitotracker deep red/cellmask plasma membrane probe-based fluorescence microscopy. Type of test: functional, cell-based. The gist of the method:
as §1

Test [11] is described as follows: Cell cycle arrest in human PC3 cells assessed as accumulation at G0/G1 phase at 0.1 uM after 24 hrs by propidium iodide staining-based flow cytometric method (reference value: 75.3 +/- 1.8%). Type of test: functional. The settings on record: PC-3. The gist of the method: (§2)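 PC3 cells exposed 24 h to 0 (DMSO only), 0.1, 0.3 or 1 μM. Cells collected, washed in ice-cold PBS, fixed in 70% EtOH at −20 °C for 16 h. Stained 20 min at room temperature with 0.1% Triton X-100, 0.2 mg RNaseA and 2 μL PI (1 mg/mL) in 1 mL, then flow cytometry. Phase distribution fitted by ModFit.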
A general note: Flow cytometry measures light scatter and fluorescence of single cells or particles in a stream.

Test [12] in a line: Cell cycle arrest in human PC3 cells assessed as accumulation at S phase at 0.1 uM after 24 hrs by propidium iodide staining-based flow cytometric method (reference value: 15.8 +/- 0.3%). Type of test: functional. Conditions: PC-3. The method in brief:
as §2

A short description of test [13]: Cell cycle arrest in human PC3 cells assessed as accumulation at G2/M phase at 0.1 uM after 24 hrs by propidium iodide staining-based flow cytometric method (reference value: 8.9 +/- 1.5%). Type of test: functional. The settings on record: PC-3. The gist of the method:
as §2

Test [14] can be described thus: Cell cycle arrest in human PC3 cells assessed as accumulation at G0/G1 phase at 0.3 uM after 24 hrs by propidium iodide staining-based flow cytometric method (reference value: 75.3 +/- 1.8%). The test is classed as functional. The settings on record: PC-3. The gist of the method:
as §2

The nature of test [15]: Cell cycle arrest in human PC3 cells assessed as accumulation at S phase at 0.3 uM after 24 hrs by propidium iodide staining-based flow cytometric method (reference value: 15.8 +/- 0.3%). The test is classed as functional. The settings on record: PC-3. The method in brief: as §2
Test [16] can be described thus: Cell cycle arrest in human PC3 cells assessed as accumulation at G2/M phase at 0.3 uM after 24 hrs by propidium iodide staining-based flow cytometric method (reference value: 8.9 +/- 1.5%). Type of test: functional. The settings on record: PC-3. The method in brief:
as §2

Test [17] in a line: Cell cycle arrest in human PC3 cells assessed as accumulation at G0/G1 phase at 1 uM after 24 hrs by propidium iodide staining-based flow cytometric method (reference value: 75.3 +/- 1.8%). Conditions: PC-3. The test is classed as functional. The gist of the method: as §2
Test [18] is described as follows: Cell cycle arrest in human PC3 cells assessed as accumulation at S phase at 1 uM after 24 hrs by propidium iodide staining-based flow cytometric method (reference value: 15.8 +/- 0.3%). Type of test: functional. Conditions: PC-3. The gist of the method:
as §2

A short description of test [19]: Cell cycle arrest in human PC3 cells assessed as accumulation at G2/M phase at 1 uM after 24 hrs by propidium iodide staining-based flow cytometric method (reference value: 8.9 +/- 1.5%). Conditions: PC-3. Type of test: functional. The gist of the method:
as §2

What is called IC50 is the concentration at which inhibition is half-maximal. The inhibition is how much of the control response was suppressed.

In turn, `COc1cc([C@@H]2c3cc4c(cc3C[C@@H](C)[C@@H]2C)OCO4)cc(OC)c1OC` showed an IC50 in test [1] of 823 nM.

With `COc1cc([C@@H]2c3cc4c(cc3C[C@@H](C)[C@@H]2C(=O)O)OCO4)cc2c1OCO2`, half-maximal inhibition in test [1] (IC50) was put at 1630 nM.

In test [1], `COc1cc([C@@H]2c3cc4c(cc3C[C@H]3COC(=O)[C@@H]32)OCO4)cc2c1OCO2` [AUSTROBAILIGNAN 1] showed a half-maximal inhibitory concentration (IC50) of 50 nM.

`C[C@H](Cc1ccc2c(c1)OCO2)[C@H](C)Cc1ccc2c(c1)OCO2` registered an inhibition at 10 µM in test [2] of 27%.

Compound `COc1cc([C@@H]2c3cc4c(cc3C[C@H]3COC(=O)[C@@H]32)OCO4)cc(OC)c1OC` [DESOXYPODOPHYLLOTOXIN] displayed a concentration for half-maximal inhibition (IC50) in [1] of 18 nM.

Regarding `COc1cc([C@@H]2c3cc4c(c(OC)c3C[C@H]3COC(=O)[C@@H]32)OCO4)cc2c1OCO2`, in test [1], the IC50 came out at 47 nM.

With `COc1cc([C@@H]2c3cc4c(c(OC)c3C[C@H]3COC(=O)[C@@H]32)OCO4)cc(OC)c1OC`, the IC50 in [1] is 16 nM. This IC50 is about 2.9-fold lower than that of the compound before.

As for `COc1cc([C@@H]2c3cc4c(cc3C[C@@H](C)[C@@H]2C)OCO4)cc2c1OCO2`, half-maximal inhibition in test [1] (IC50) was put at 2060 nM.

Take `COc1cc(C(=O)O[C@@H](c2ccc3c(c2)OCO3)[C@H](C)C(C)=O)ccc1O`: the Activity result in the test with PC-3 [3], in the test with PC-3 [4], with PC-3 [5], with PC-3 [6], in the test on PC-3 [7] and with PC-3 [8] was “Dose-dependent effect” throughout. For the same compound, the Activity entry is “Dose-dependent effect” with PC-3 [9]; “Dose-dependent effect” in the test on PC-3 [10]; 62.6% in test [11]; 27.5% in test [12]; 9.9% in test [13]; 63.4% in [14]. The Activity worked out at 32.2% in test [15]; 4.4% in test [16]; 61.1% in test [17]; 35.1% in test [18]; 3.8% in test [19]. This compound gave an IC50 in [1] of 1910 nM.

As for `CC(=O)O[C@H]1C(=O)[C@@]2(C)[C@H]([C@H](OC(=O)c3ccccc3)[C@]3(O)C[C@H](OC(=O)[C@H](O)[C@@H](NC(=O)c4ccccc4)c4ccccc4)C(C)=C1C3(C)C)[C@]1(OC(C)=O)CO[C@@H]1C[C@@H]2O` [PACLITAXEL], in test [1], half-maximal inhibition (IC50) required 2 nM.

With `COc1cc([C@@H]2O[C@H](c3ccc4c(c3)OCO4)[C@@H](C)[C@@H]2C)ccc1O`, 5110 nM corresponded to half-maximal inhibition in [1] (IC50).

With `C[C@H]1[C@H](C)C(=O)O[C@@H]1c1ccc2c(c1)OCO2`, the inhibition at 10 µM in [2] amounted to 15%.

`COc1cc(C(c2ccc(O)c(OC)c2)[C@@H](C)[C@H](C)CO)ccc1O` registered an IC50 in [1] of 6360 nM.
